CHO parental Ca: counter-screen: ATP calcium response change in parental CHO cells; AID 463079; parental CHO-K1, ATP-induced calcium, Fluo-8 fluorescence; 330,000 tested, 0.63% active; inhibition, % at 5.6 µM;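 active means inhibition above that plate's mean sample inhibition plus 3 SD, cut at about 26% in these data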
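Material: Parental CHO cells | Reagent: ATP | Compound dosing: Single nominal dose of 5.6 µM per compound | Detection: Intracellular calcium via Fluo-8 no-wash fluorescent dye | Read-out: % inhibition of ATP-induced calcium mobilization | Benchmarks: Low control ATP plus DMSO, high control DMSO only | Replicates: Singlicate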
OX1R antag-1: human HCRTR1 antagonism. CHO/OX1R cells, Fluo-8 calcium fluorescence, orexin A. inhibition, % at 5 µM. 330,000 tested, 0.43% active;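 active means inhibition above its plate's threshold, mean inhibition of all tested compounds on the plate plus 3 SD, cut at about 37% in these data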
OXTR potentiator: potentiates the human oxytocin receptor response. AID 2445. 320,000 tested, 0.061% active. CHO-OTR cells, Fluo-8 calcium fluorescence, potentiator mode; 0% = oxytocin EC15, 100% = EC100. activation, % at 3 µM;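 active means activation above that plate's cutoff, the mean activation of tested compounds plus 3 SD, cut at about 6.6% in these data, passing the limit was not always enough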
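assay system = CHO-OTR cells, human receptor | schedule = compound 6 min at room temperature before oxytocin, 100 s read | detection = Fluo-8 intracellular calcium fluorescence, ex 470-495, em 515-575 nm | evaluation = normalized max/min fluorescence ratio, % activation | control set = EC15 oxytocin alone as 0%, 75 nM oxytocin (EC100) as 100%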
OX1R antag-2: blocks the human orexin 1 receptor | O43613 | OX1R-expressing cells, FRET antagonist read-out | AID 485270 | inhibition, % at 6.6 µM | 330,000 tested, 1.8% active; in the data active means inhibition mostly above about 38%, no sharp cut-off; inactive means mostly below about 40%
V1aR counter: counter-screen for oxytocin receptor agonists: human V1a receptor agonists; 320,000 tested, 0.25% active; activation, % at 3 µM; P37288; CHO-V1R cells, Fluo-8 calcium fluorescence, agonist mode; 0% DMSO, 100% 3 nM vasopressin;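 active means activation above the mean activation of all tested compounds plus 3 SD, per screening run, cut at about 20% in these data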;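 further: signal is peak over basal fluorescence ratio across a 100 second FLIPR read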
Target sequence (P37288 whole entry, looked up): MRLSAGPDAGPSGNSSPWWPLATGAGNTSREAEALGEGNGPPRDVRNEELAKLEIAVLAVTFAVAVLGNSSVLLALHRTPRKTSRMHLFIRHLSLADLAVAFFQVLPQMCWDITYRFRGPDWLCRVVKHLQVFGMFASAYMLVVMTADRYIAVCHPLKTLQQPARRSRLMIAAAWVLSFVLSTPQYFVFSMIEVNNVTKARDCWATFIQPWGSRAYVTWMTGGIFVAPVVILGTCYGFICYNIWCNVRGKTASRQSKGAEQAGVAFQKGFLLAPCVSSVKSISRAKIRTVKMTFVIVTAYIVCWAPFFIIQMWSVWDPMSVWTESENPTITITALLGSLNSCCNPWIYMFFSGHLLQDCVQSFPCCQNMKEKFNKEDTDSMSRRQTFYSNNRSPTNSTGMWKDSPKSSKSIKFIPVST
OXTR ag: agonists of human oxytocin receptor. P30559. CHO-OTR cells, Fluo-8 calcium fluorescence; normalized: DMSO 0%, oxytocin 100%. activation, % at 3 µM. 320,000 tested, 0.32% active;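 active means activation above the mean of all tested compounds plus 3 SD, cutoff set per screening run, cut at about 20% in these data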;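 further: peak over basal fluorescence ratio from a 100 s FLIPR kinetic read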
OX1R HTRF confirm: OX1R (human) antagonism, HTRF confirmed; OX1R-expressing cells, HTRF antagonist assay; inhibition, % at 6.6 µM; shares compounds with OX1R antag-2; 1,800 tested, 49% active; in the data active means inhibition above about 55%;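 further: CHO cells expressing OX1R stimulated with orexin A at about EC80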
CHO-K1 HTRF cnt: signal in parental CHO-K1 cells, OX1R antagonist counter-screen; shares compounds with OX1R antag-2; HTRF counterscreen; inhibition, % at 6.6 µM; 1,800 tested, 48% active; in the data active means inhibition above about 17%
A number is an active result; . = inactive; / = no result given. An excerpt weighted towards active compounds, which were near 2.6% of everything screened.

SMILES	CHO parental Ca	OX1R antag-1	OXTR potentiator	OX1R antag-2	V1aR counter	OXTR ag	OX1R HTRF confirm	CHO-K1 HTRF cnt
N#Cc1c(-c2ccccc2)nc(-c2ccccc2)[nH]c1=O	.	.	.	.	.	.	/	/
O=Cc1c(Sc2ccccn2)nc2ccccn2c1=O	.	.	.	96	.	.	.	45
Cc1cc(C)n2nc(-c3cccc(Br)c3)cc2n1	.	.	.	85.5	.	.	90.2	.
CC(NC(=O)c1ccc(Cl)cc1Cl)C(c1ccccc1)N1CCOCC1 (stereo not given)	.	.	.	.	.	.	/	/
COc1ccccc1NS(=O)(=O)c1cccc(C(=O)NCc2ccco2)c1	.	.	.	.	.	.	/	/
CNC(=O)COC(=O)CNC(=O)c1cc(Cl)cc([N+](=O)[O-])c1	.	.	.	89	.	.	.	49
COc1ccc(Nc2ncnc3c2oc2ccccc23)cc1	.	.	.	83	.	.	62	.
CCOC(=O)c1ccc2[nH]c3c(c2c1)CCCC3O (stereo not given)	.	.	.	.	.	.	/	/
Cc1cc(C(=O)Nc2cccc3cccnc23)ccc1[N+](=O)[O-]	.	.	.	80	.	.	56	.
O=C(c1cccc([N+](=O)[O-])c1)N1CCCC(C(=O)N2CCc3ccccc3C2)C1 (stereo not given)	.	.	.	.	.	.	/	/
O=C(NCc1ccco1)C(NS(=O)(=O)c1cccc2nsnc12)c1ccccc1 (stereo not given)	.	.	.	92	.	.	61	28
CCN1CCN(C2=C(NS(=O)(=O)c3ccc(Br)cc3)C(=O)c3ccccc3C2=O)CC1	.	.	.	95	.	.	70	88
CCOc1ccc(CCNC(=O)CN2C(=O)NC3(CCCCCC3)C2=O)cc1OCC	.	.	.	.	.	.	/	/
Cn1c(=O)c2[nH]c(N3CCN(c4ccccn4)CC3)nc2n(C)c1=O	.	.	.	.	.	.	/	/
Cc1ccc(NC(=O)O/N=C/c2ccc(N(C)C)cc2)cc1	.	.	.	.	.	.	/	/
CN(CC(=O)Nc1ccc(F)c(F)c1F)C(=O)C1CCC1	.	.	.	.	.	.	/	/
CNS(=O)(=O)c1ccc2c(c1)C(=O)c1cc(S(=O)(=O)NC)ccc1CC2	.	.	.	.	.	.	/	/
O=C(COc1ccc(Cl)cc1)NCCNc1ccc([N+](=O)[O-])cc1	.	.	.	.	.	.	/	/
O=C(NCCCCC(NC(=O)c1ccc([N+](=O)[O-])cc1)C(=O)O)c1ccc([N+](=O)[O-])cc1 (stereo not given)	.	.	.	137	.	.	.	58
Cc1nn(CC(=O)N2CCC(C)CC2)c(=O)c2nn(-c3ccccc3)c(C)c12	.	.	.	.	.	.	/	/
OCC(Cc1ccccc1)Nc1c2ccccc2nc2ccccc12 (stereo not given)	.	.	.	88	.	.	72	17
Cc1ccc(C(=O)Oc2ccccc2N2C(=O)C3C4CCC(C4)C3C2=O)cc1 (stereo not given)	.	.	.	.	.	.	/	/
O=C(c1cccs1)N1CCN(c2nc3ccccc3s2)CC1	.	.	.	87	.	.	.	.
O=C(COc1ccc(-c2ccccc2)cc1)NNC(=O)Nc1ccccc1	.	.	.	.	.	.	/	/
CC(C)Oc1ccc(C(=O)Nc2cccc3cccnc23)cc1	.	.	.	79	.	.	.	.
CCOC(=O)c1cc2c(=O)n3ccccc3nc2n(CC2CCCO2)c1=NC(=O)/C=C/c1ccccc1 (stereo not given)	.	.	.	119	.	.	.	42
O=C(COc1cccc(Cl)c1Cl)NC1CC1	.	.	.	.	.	.	/	/
Cc1ccccc1-c1nnc(SCC(=O)N(C)C2CCS(=O)(=O)C2)n1C (stereo not given)	.	.	.	.	.	.	/	/

Assay outcomes from PubChem.
